According to ChEMBL document CHEMBL1127665, “Synthesis and antibacterial activity of new quinolones containing a 7-[3-(1-amino-1-methylethyl)-1-pyrrolidinyl] moiety. Gram-positive agents with excellent oral activity and low side-effect potential” (J Med Chem, 1994):
≈ marks a conversion by molar mass, not a printed value.

Key:
Providencia rettgeri = test: Minimum inhibitory concentration against M1771 strain of Providencia rettgeri; format: functional
Procedure, shortened: (§1)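 Tested by microtitration against a panel of 10 Gram-positive and Gram-negative organisms. MIC is reported in μg/mL.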

Staphylococcus aureus [1] = test: Minimum inhibitory concentration against Staphylococcus aureus UC-76; format: functional; procedure, shortened: as §1
Enterobacter cloacae = test: Minimum inhibitory concentration against Enterobacter cloacae MA 2646; format: functional
Mus musculus [2] = test: In vivo antibacterial activity against Streptococcus pyogenes after following oral administration; format: functional; details: read-out: PD50
Procedure, shortened: (§2)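 Acute lethal systemic infection in female Charles River CD-1 mice. Compound given orally or subcutaneously. Potency expressed as median protective dose (PD50, mg/kg), the dose preventing death in 50% of animals.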

Mus musculus [3] = test: In vivo antibacterial activity against Streptococcus pyogenes after following subcutaneous administration; format: functional; details: sc, read-out: PD50; procedure, shortened: as §2
Pseudomonas aeruginosa = test: Minimum inhibitory concentration against U1-18 cell line from Pseudomonas aeruginosa; format: functional; procedure, shortened: as §1
Streptococcus pyogenes = test: Minimum inhibitory concentration against Streptococcus pyogenes C203; format: functional; procedure, shortened: as §1
Escherichia coli = test: Minimum inhibitory concentration against Escherichia coli Vogel; format: functional; procedure, shortened: as §1
Staphylococcus aureus [4] = test: Minimum inhibitory concentration against Staphylococcus aureus H 228; format: functional; procedure, shortened: as §1
Streptococcus pneumoniae = test: Minimum inhibitory concentration tested against Streptococcus pneumoniae SV-1; format: functional; procedure, shortened: as §1
V79 = test: Clonogenic cytotoxicity against Hamster V-79 cells; format: cell-based; details: Cricetulus griseus
Enterococcus faecalis = test: Minimum inhibitory concentration against Streptococcus faecalis MGH-2; format: functional; procedure, shortened: as §1
Klebsiella pneumoniae = test: Minimum inhibitory concentration against Klebsiella pneumoniae MGH-2; format: functional; procedure, shortened: as §1
Mus musculus [5] = test: In vivo antibacterial activity against Escherichia coli after following subcutaneous administration; format: functional; details: sc, read-out: PD50; procedure, shortened: as §2
[6] = The no effect dose (NED) for phototoxicity in mouse; format: organism-based; details: in vivo, read-out: NED
Procedure, shortened: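 Female CD-1 mice were depilated and dosed orally, with five animals per dose plus controls. After each dose the mice were exposed to UVA for 3 h. This was repeated daily for 4 days. Any redness or erythema relative to control was scored positive. The value is the highest dose producing no effect, in mg/kg.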

Mus musculus [7] = test: In vivo antibacterial activity against Escherichia coli after following oral administration; format: functional; details: read-out: PD50; procedure, shortened: as §2

COc1c(N2CC[C@H](C(C)(C)N)C2)c(F)cc2c(=O)c(C(=O)O)cn(C3CC3)c12.Cl
MIC (Providencia rettgeri): 0.8 µg/mL | MIC (Staphylococcus aureus [1]): 0.013 µg/mL | MIC (Enterobacter cloacae): 0.2 µg/mL | ED50 (Mus musculus [2]): 29 mg/kg | ED50 (Mus musculus [3]): 3 mg/kg | MIC (Pseudomonas aeruginosa): 3.1 µg/mL | MIC (Streptococcus pyogenes): 0.025 µg/mL | MIC (Escherichia coli): 0.2 µg/mL | MIC (Staphylococcus aureus [4]): 0.05 µg/mL | MIC (Streptococcus pneumoniae): 0.025 µg/mL | IC50 (V79): > 500 µg/mL | MIC (Enterococcus faecalis): 0.05 µg/mL | MIC (Klebsiella pneumoniae): 0.4 µg/mL

CC(C)(N)[C@H]1CCN(c2nc3c(cc2F)c(=O)c(C(=O)O)cn3C2CC2)C1.Cl
MIC (Providencia rettgeri): 0.8 µg/mL | ED50 (Mus musculus [5]): 3 mg/kg | NOAEL [6]: 55 mg/kg | MIC (Staphylococcus aureus [1]): 0.025 µg/mL | MIC (Enterobacter cloacae): 0.2 µg/mL | ED50 (Mus musculus [2]): 32 mg/kg | ED50 (Mus musculus [3]): 6 mg/kg | MIC (Pseudomonas aeruginosa): 3.1 µg/mL | MIC (Streptococcus pyogenes): 0.1 µg/mL | ED50 (Mus musculus [7]): 10 mg/kg | MIC (Escherichia coli): 0.2 µg/mL | MIC (Staphylococcus aureus [4]): 0.1 µg/mL | MIC (Streptococcus pneumoniae): 0.05 µg/mL | MIC (Enterococcus faecalis): 0.1 µg/mL | MIC (Klebsiella pneumoniae): 0.4 µg/mL

COc1c(N2CC[C@@H](C(C)(C)N)C2)c(F)cc2c(=O)c(C(=O)O)cn(C3CC3)c12.Cl
MIC (Providencia rettgeri): 0.4 µg/mL | ED50 (Mus musculus [5]): 3 mg/kg | MIC (Staphylococcus aureus [1]): 0.003 µg/mL | MIC (Enterobacter cloacae): 0.1 µg/mL | ED50 (Mus musculus [2]): 2 mg/kg | ED50 (Mus musculus [3]): 0.6 mg/kg | MIC (Pseudomonas aeruginosa): 1.6 µg/mL | MIC (Streptococcus pyogenes): 0.003 µg/mL | ED50 (Mus musculus [7]): 26 mg/kg | MIC (Escherichia coli): 0.1 µg/mL | MIC (Staphylococcus aureus [4]): 0.013 µg/mL | MIC (Streptococcus pneumoniae): 0.003 µg/mL | IC50 (V79): 18 µg/mL | MIC (Enterococcus faecalis): 0.013 µg/mL | MIC (Klebsiella pneumoniae): 0.2 µg/mL

O=C(O)c1cn(C2CC2)c2cc(N3CCNCC3)c(F)cc2c1=O [CIPROFLOXACIN]
MIC (Providencia rettgeri): 0.1 µg/mL (≈ 0.302 µM) | ED50 (Mus musculus [5]): 0.3 mg/kg | NOAEL [6]: > 100 mg/kg | MIC (Staphylococcus aureus [1]): 0.2 µg/mL (≈ 0.604 µM) | ED50 (Mus musculus [2]): 180 mg/kg | ED50 (Mus musculus [3]): 19 mg/kg | MIC (Pseudomonas aeruginosa): 0.4 µg/mL (≈ 1.21 µM) | MIC (Streptococcus pyogenes): 0.8 µg/mL (≈ 2.41 µM) | ED50 (Mus musculus [7]): 1 mg/kg | MIC (Staphylococcus aureus [4]): 3.1 µg/mL (≈ 9.36 µM) | MIC (Streptococcus pneumoniae): 1.6 µg/mL (≈ 4.83 µM) | MIC (Enterococcus faecalis): 0.8 µg/mL (≈ 2.41 µM) | MIC (Klebsiella pneumoniae): 0.05 µg/mL (≈ 0.151 µM)

NCC1CCN(c2nc3c(cc2F)c(=O)c(C(=O)O)cn3C2CC2)C1 (stereo not drawn)
MIC (Providencia rettgeri): 0.4 µg/mL (≈ 1.15 µM) | ED50 (Mus musculus [5]): 1 mg/kg | MIC (Staphylococcus aureus [1]): 0.003 µg/mL (≈ 0.00866 µM) | MIC (Enterobacter cloacae): 0.1 µg/mL (≈ 0.289 µM) | ED50 (Mus musculus [2]): 39 mg/kg | ED50 (Mus musculus [3]): 4 mg/kg | MIC (Pseudomonas aeruginosa): 0.2 µg/mL (≈ 0.577 µM) | MIC (Streptococcus pyogenes): 0.025 µg/mL (≈ 0.0722 µM) | ED50 (Mus musculus [7]): 17 mg/kg | MIC (Escherichia coli): 0.05 µg/mL (≈ 0.144 µM) | MIC (Staphylococcus aureus [4]): 0.1 µg/mL (≈ 0.289 µM) | MIC (Streptococcus pneumoniae): 0.1 µg/mL (≈ 0.289 µM) | IC50 (V79): 42 µg/mL (≈ 121 µM) | MIC (Enterococcus faecalis): 0.025 µg/mL (≈ 0.0722 µM) | MIC (Klebsiella pneumoniae): 0.1 µg/mL (≈ 0.289 µM)

C[C@@H](N)C1CCN(c2nc3c(cc2F)c(=O)c(C(=O)O)cn3C2CC2)C1 (stereo partly drawn)
MIC (Providencia rettgeri): 0.1 µg/mL (≈ 0.277 µM) | ED50 (Mus musculus [5]): 0.4 mg/kg | NOAEL [6]: 30 mg/kg | MIC (Staphylococcus aureus [1]): 0.003 µg/mL (≈ 0.00832 µM) | MIC (Enterobacter cloacae): 0.05 µg/mL (≈ 0.139 µM) | ED50 (Mus musculus [2]): 3 mg/kg | ED50 (Mus musculus [3]): 1 mg/kg | MIC (Pseudomonas aeruginosa): 0.4 µg/mL (≈ 1.11 µM) | MIC (Streptococcus pyogenes): 0.013 µg/mL (≈ 0.0361 µM) | ED50 (Mus musculus [7]): 2 mg/kg | MIC (Escherichia coli): 0.025 µg/mL (≈ 0.0694 µM) | MIC (Staphylococcus aureus [4]): 0.025 µg/mL (≈ 0.0694 µM) | MIC (Streptococcus pneumoniae): 0.003 µg/mL (≈ 0.00832 µM) | IC50 (V79): 33 µg/mL (≈ 91.6 µM) | MIC (Enterococcus faecalis): 0.013 µg/mL (≈ 0.0361 µM) | MIC (Klebsiella pneumoniae): 0.05 µg/mL (≈ 0.139 µM)

NC1CCN(c2c(F)cc3c(=O)c(C(=O)O)cn(C4CC4)c3c2F)C1 (stereo not drawn)
MIC (Providencia rettgeri): 0.05 µg/mL (≈ 0.143 µM) | ED50 (Mus musculus [5]): 0.2 mg/kg | NOAEL [6]: 3 mg/kg | MIC (Staphylococcus aureus [1]): 0.025 µg/mL (≈ 0.0716 µM) | MIC (Enterobacter cloacae): 0.025 µg/mL (≈ 0.0716 µM) | ED50 (Mus musculus [2]): 8 mg/kg | ED50 (Mus musculus [3]): 2 mg/kg | MIC (Pseudomonas aeruginosa): 0.1 µg/mL (≈ 0.286 µM) | MIC (Streptococcus pyogenes): 0.05 µg/mL (≈ 0.143 µM) | ED50 (Mus musculus [7]): 1 mg/kg | MIC (Escherichia coli): 0.013 µg/mL (≈ 0.0372 µM) | MIC (Staphylococcus aureus [4]): 0.05 µg/mL (≈ 0.143 µM) | MIC (Streptococcus pneumoniae): 0.05 µg/mL (≈ 0.143 µM) | MIC (Enterococcus faecalis): 0.05 µg/mL (≈ 0.143 µM) | MIC (Klebsiella pneumoniae): 0.025 µg/mL (≈ 0.0716 µM)

CC(C)(N)[C@@H]1CCN(c2nc3c(cc2F)c(=O)c(C(=O)O)cn3C2CC2)C1.Cl
MIC (Providencia rettgeri): 0.4 µg/mL | ED50 (Mus musculus [5]): 1 mg/kg | NOAEL [6]: 73 mg/kg | MIC (Staphylococcus aureus [1]): 0.003 µg/mL | MIC (Enterobacter cloacae): 0.1 µg/mL | ED50 (Mus musculus [2]): 4 mg/kg | ED50 (Mus musculus [3]): 1 mg/kg | MIC (Pseudomonas aeruginosa): 1.6 µg/mL | MIC (Streptococcus pyogenes): 0.013 µg/mL | ED50 (Mus musculus [7]): 5 mg/kg | MIC (Escherichia coli): 0.05 µg/mL | MIC (Staphylococcus aureus [4]): 0.1 µg/mL | MIC (Streptococcus pneumoniae): 0.006 µg/mL | IC50 (V79): 130 µg/mL | MIC (Enterococcus faecalis): 0.05 µg/mL | MIC (Klebsiella pneumoniae): 0.2 µg/mL

CC(C)(N)[C@@H]1CCN(c2c(F)cc3c(=O)c(C(=O)O)cn(C4CC4)c3c2Cl)C1.Cl
MIC (Providencia rettgeri): 0.2 µg/mL | ED50 (Mus musculus [5]): 1 mg/kg | MIC (Staphylococcus aureus [1]): 0.003 µg/mL | MIC (Enterobacter cloacae): 0.05 µg/mL | ED50 (Mus musculus [2]): 2 mg/kg | ED50 (Mus musculus [3]): 0.1 mg/kg | MIC (Pseudomonas aeruginosa): 0.8 µg/mL | MIC (Streptococcus pyogenes): 0.003 µg/mL | ED50 (Mus musculus [7]): 8 mg/kg | MIC (Escherichia coli): 0.05 µg/mL | MIC (Staphylococcus aureus [4]): 0.006 µg/mL | MIC (Streptococcus pneumoniae): 0.003 µg/mL | IC50 (V79): < 8 µg/mL | MIC (Enterococcus faecalis): 0.013 µg/mL | MIC (Klebsiella pneumoniae): 0.1 µg/mL
